# Most compounds without a hit are left out; they make up all but 2% or so of the library.
# CRFR2-BP ag – CRF-BP/CRF-R2 complex agonism; HEK293 CRF-R2/CRF-BP, calcium dye fluorescence (FLIPR); percent of saturating CRF peptide response; activation, % at 13.2 µM; 350,000 tested, 0.46% active; AID 588473;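 active = activation of at least 50%, plus an integration ratio under a set limit after plate pattern correction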
# TRPML3 agonist – activates the human TRPML3 channel | Q8TDD5 | activation, % at 3 µM | 220,000 tested, 0.29% active | HEK293 TRPML3-YFP, Fluo-8 calcium fluorescence; 100% = the carbachol control signal;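 active = activation above its plate's cutoff, the mean activation of the plate's test wells plus 3 SD, cut at about 12% in these data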
#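 Test system: TRPML3-YFP stable HEK293 cells. Doses: single point at 3 µM. Incubation: dye loading 1 h 37 °C then 30 min ambient, 125 s read. Signal: Fluo-8 calcium dye fluorescence, ex 470-495, em 515-575 nm. Measure: percent activation from peak-to-basal fluorescence ratio, scaled between DMSO and carbachol.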
# CRFBP-R2 block – antagonists of CRF-binding protein/CRF-R2 receptor complex | HEK293 CRF-R2/CRF-BP, CRF-induced calcium fluorescence | inhibition, % at 11.8 µM | 350,000 tested, 0.59% active;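 active = inhibition of the ligand-induced calcium signal above about 50% at the single tested concentration, limit read from the data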
# GPR7 antagonist – blocks human GPR7 receptor signaling; P48145; GPR7-expressing cells, fluorescence antagonist assay; inhibition, % at 4.4 µM; 290,000 tested, 1.1% active; in the data active = inhibition above about 16%, passing the limit was not always enough;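 note: cells stimulated with the agonist NPW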
# Target sequence (P48145 whole entry, looked up): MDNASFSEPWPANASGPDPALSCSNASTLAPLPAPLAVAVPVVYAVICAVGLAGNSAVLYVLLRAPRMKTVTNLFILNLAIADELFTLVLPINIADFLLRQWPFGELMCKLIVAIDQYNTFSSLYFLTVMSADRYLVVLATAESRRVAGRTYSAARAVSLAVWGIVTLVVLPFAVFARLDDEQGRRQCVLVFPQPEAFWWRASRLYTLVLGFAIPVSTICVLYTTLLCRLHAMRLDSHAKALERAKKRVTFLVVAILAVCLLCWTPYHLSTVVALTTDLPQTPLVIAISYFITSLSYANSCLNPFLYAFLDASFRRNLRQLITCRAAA
# zfTRPN1 agonist – zebrafish TRPN1 (NompC) channel agonism. HEK293 zebrafish TRPN1-YFP, Fluo-8 calcium fluorescence; 100% = response to 87 µM carbachol. 220,000 tested, 0.18% active. AID 1424. activation, % at 3 µM;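 active = activation above its plate's cutoff, the mean activation of test wells on that plate plus 3 SD, cut at about 19% in these data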
#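 Material: zebrafish TRPN1-YFP in HEK293 cells. Doses: one dose of 3 µM, 0.3% DMSO. Incubation: dye 1 h 37 °C plus 30 min RT. Measured by: intracellular calcium fluorescence with Fluo-8.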
# GPR7 antag conf – human GPR7 antagonism, confirmation assay; shares compounds with GPR7 antagonist; GPR7-expressing cells, calcium fluorescence antagonist mode; inhibition, % at 4.4 µM; 2,400 tested, 52% active; AID 1952; in the data active = inhibition above about 24%;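 note: stimulated with the GPR7 agonist NPW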
# MCHR1 antag – antagonizes human MCHR1, a GPR7 antagonist counter-screen; 2,400 tested, 62% active; inhibition, % at 4.4 µM; MCHR1-expressing cells, fluorescence antagonist assay; shares compounds with GPR7 antagonist; in the data active = inhibition above about 22%
# Hits are given with their value; n = inactive; x = no result shown.
SMILES,CRFR2-BP ag,TRPML3 agonist,CRFBP-R2 block,GPR7 antagonist,zfTRPN1 agonist,GPR7 antag conf,MCHR1 antag
Cc1cc(Cl)ccc1OC(C)C(=O)N1CCCN(C(=O)C(C)Oc2ccc(Cl)cc2C)CC1 (configuration not stated),n,n,n,32,n,63,71
Brc1c(CSc2nnc(-c3ccco3)o2)nc2ccccn12,n,n,n,23.9,n,n,n
O=C(NCCc1ccccc1)C1CCN(Cc2cccc3ccccc23)CC1,n,x,n,28,x,n,n
CCN(CC)c1ccc(/C=C(/C#N)C(=O)NC(C)C)o1,n,n,n,n,n,x,x
CC(C)CCN1CCN(Cc2cccc3nonc23)CC1CCO (configuration not stated),n,n,n,24.3,n,n,n
Cc1ccccc1C(=O)Nc1c2c(nn1C(C)(C)C)CS(=O)(=O)C2,n,x,n,22,x,n,n
COc1cccc(-n2ccnc2SCC(=O)Nc2ccccc2F)c1,n,n,n,21,n,n,n
CC(C)(C)n1nc2c(c1NC(=O)c1ccccc1S(=O)(=O)C(F)F)CS(=O)(=O)C2,n,x,n,n,x,x,x
CCCCNC1c2ccccc2C(=O)N1Cc1ccccc1 (configuration not stated),n,x,n,28,x,n,n
Cc1cc2c(cc(C(=O)N3CCC(C(=O)N4CCCC4)CC3)n2Cc2c(F)cccc2Cl)o1,n,n,n,27,n,n,n
O=C(CCC(=O)Nc1ccccc1Cl)NNC(=O)NC1CCCCC1,n,x,n,n,x,x,x
CCC(CC)C1C(C#N)=C(N)SC(N)=C1C#N,n,n,n,22.3,n,n,n
O=C(Nc1nc2c(F)cccc2s1)C1CC1,n,x,n,29,x,n,n
Cc1nonc1OCCNCCNc1ccc([N+](=O)[O-])cc1Cl,n,n,n,25,n,n,n
Cc1ccc(C)c(S(=O)(=O)N2CCCC2CNC(=O)C(=O)NCCN2CCOCC2)c1 (configuration not stated),n,x,n,x,x,x,x
CCOc1ccccc1NC(=O)c1cc(S(=O)(=O)NCc2ccco2)ccc1F,n,x,n,24,x,n,n
Cn1c(CNC(=O)c2ccc(Cl)cc2)nnc1SCC(=O)N1CCOCC1,n,x,n,n,x,x,x
CC(=O)c1sc2nc(-c3ccccc3)cc(C)c2c1N,n,x,n,n,x,x,x
O=C(NCCc1ccccc1)c1cc(S(=O)(=O)N2CCCC2)ccc1F,n,x,n,26,x,n,n
COc1cc(C)ccc1Oc1ncnc(N)c1[N+](=O)[O-],n,x,n,51.0,x,n,n
COc1ccc(OC)c(NC(=O)c2cc(S(=O)(=O)NCc3ccco3)ccc2F)c1,n,n,n,n,n,x,x
C[C@@H](C(=O)NCCc1ccccc1)N1C(=O)N2CCc3c([nH]c4ccccc34)[C@@]2(C)C1=O,n,x,n,24,x,n,27
N#CCOC(=O)[C@H](Cc1c[nH]c2ccccc12)NS(=O)(=O)c1ccc(Cl)cc1,n,x,n,43.0,x,48.5,33.2
O=C1C2CCc3ccccc3C2N1c1ccccc1 (configuration not stated),n,x,n,x,x,x,x
O=C(O)Cc1sc(=O)[nH]c1O,n,x,n,x,x,x,x
SMILES,CRFR2-BP ag,TRPML3 agonist,CRFBP-R2 block,GPR7 antagonist,zfTRPN1 agonist,GPR7 antag conf,MCHR1 antag
Cc1nc(SCC(=O)N2CCCC2=O)nc(C)c1C,n,x,n,x,x,x,x
CC/C(=N\NC(=O)c1nnn(-c2nonc2N)c1CN(C)c1ccccc1)c1ccccc1,n,x,n,n,x,x,x
Cc1ccc2nsnc2c1NC(=S)NC(=O)c1ccco1,n,n,n,n,n,x,x
CCN(c1ccccc1)S(=O)(=O)c1ccc(C(=O)N(CCCN(C)C)c2nc3c(C)cccc3s2)cc1,n,x,n,29,x,53,52
Cc1ccc(/C(N)=N/OC(=O)c2cccc(Cn3cc(C(F)(F)F)ccc3=O)c2)cc1,n,n,n,21.2,n,n,23.2
CC(=O)OCCNc1cc(Sc2nc3ccccc3[nH]2)c2nonc2c1[N+](=O)[O-],n,n,n,33,n,60,101
COc1ccc2[nH]c3c(=O)n(CCCC(=O)NC4CCCCC4C)c(=S)[nH]c3c2c1 (configuration not stated),n,x,n,22,x,n,n
COc1ccc(C2Nc3ccccc3C(=O)N2Cc2ccco2)cc1COc1ccc(NC(C)=O)cc1 (configuration not stated),n,n,n,n,n,x,x
O=C(c1cccc(NS(=O)(=O)c2ccccc2)c1)N1CCCC1,n,x,n,n,x,x,x
CN(C)CCNC(=O)c1ccc(COc2ccc(Cl)cc2Cl)cc1,n,n,n,30,n,40,52
Cc1[nH]nc2c1C(c1ccco1)C(C#N)=C(N)O2 (configuration not stated),n,n,n,n,n,x,x
O=[N+]([O-])c1ccc(S(=O)(=O)Nc2ccncc2)cc1,n,x,n,n,x,x,x
CCC1CCCCN1CCCNC(=O)Cn1ncc2c(C)n(Cc3ccccc3Cl)c(C)c2c1=O (configuration not stated),n,x,n,n,x,x,x
O=C(O)C1CC(c2ccccc2)=Nc2ccccc2S1 (configuration not stated),n,n,n,n,n,x,x
Clc1cccc(CON/C=N/c2ncnc3sccc23)c1,n,n,n,37,n,n,40
NC(=O)CN1CCOCCOCCN(CC(N)=O)CCOCCOCC1,n,n,n,61.3,n,n,n
Cc1cc(Nc2ccc(N(C)C)cc2)n2ncnc2n1,n,x,n,n,x,x,x
COc1ccc(/C=N/Nc2ccc([N+](=O)[O-])cc2)cc1O,n,x,n,30,x,37,41
COc1ccccc1NS(=O)(=O)c1cc(NC(=O)c2ccc3c(c2)OCCO3)ccc1C,n,n,n,27.2,n,n,63.3
COC(=O)c1ccc(CSc2nnc(C)s2)cc1,n,n,n,n,n,x,x
CN(c1ccccc1)S(=O)(=O)CS(=O)(=O)N(C)c1ccccc1,n,x,n,x,x,x,x
CCN1CCN(CCCNC(=O)CNC(=O)c2nn(-c3ccc(OC)cc3OC)c(=O)c3ccccc23)CC1,n,x,n,n,x,x,x
O=C(NC(NC(=S)Nc1ccccc1Cl)C(Cl)(Cl)Cl)c1cccc(Cl)c1 (configuration not stated),n,n,n,27.1,n,49.1,61.4
COc1ccccc1NS(=O)(=O)c1cc(N/C(=N/S(=O)(=O)c2ccccc2)c2ccc(F)cc2)ccc1Cl,n,x,n,x,x,x,x
c1ccc(N2CCN(c3nnnn3-c3ccccc3)CC2)cc1,n,n,n,26,n,n,n
